The nature of data set [1]: Efflux ratio of apparent permeability from basolateral to apical side over apical to basolateral side in human Caco2 cells at 25 uM. Conditions: Caco-2. It is filed as ADME, cell-based. Background: Passage across Caco-2 layers is used to estimate intestinal permeability.
In another data set the target is CYP2D6 (Homo sapiens, UniProt P10635). Briefly: Inhibition of CYP2D6 in human liver microsomes assessed as remaining activity at 10 uM using dextromethorphan as substrate preincubated for 5 mins followed by addition of NADPH regenerating system and measured after 15 mins by LC-MS/MS analysis relative to control. The class given is ADME. Conditions: probe dextromethorphan, read-out: Activity. Put shortly: (§1)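 Human liver microsomes (0.25 mg/mL) in 0.1 M phosphate buffer with test article at 0 or 10 μM and substrate cocktail, preincubated 5 min at 37 °C. Cocktail A: phenacetin 50 μM, coumarin 2.5 μM, S-mephenytoin 100 μM, dextromethorphan 5 μM, midazolam 2.5 μM. Cocktail B: bupropion 50 μM, amodiaquine 2.5 μM, tolbutamide 100 μM, chlorzoxazone 50 μM. NADPH system added, then 15 min at 37 °C; acetonitrile quench, LC-MS/MS.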
Sequence of CYP2D6 (P10635 whole entry): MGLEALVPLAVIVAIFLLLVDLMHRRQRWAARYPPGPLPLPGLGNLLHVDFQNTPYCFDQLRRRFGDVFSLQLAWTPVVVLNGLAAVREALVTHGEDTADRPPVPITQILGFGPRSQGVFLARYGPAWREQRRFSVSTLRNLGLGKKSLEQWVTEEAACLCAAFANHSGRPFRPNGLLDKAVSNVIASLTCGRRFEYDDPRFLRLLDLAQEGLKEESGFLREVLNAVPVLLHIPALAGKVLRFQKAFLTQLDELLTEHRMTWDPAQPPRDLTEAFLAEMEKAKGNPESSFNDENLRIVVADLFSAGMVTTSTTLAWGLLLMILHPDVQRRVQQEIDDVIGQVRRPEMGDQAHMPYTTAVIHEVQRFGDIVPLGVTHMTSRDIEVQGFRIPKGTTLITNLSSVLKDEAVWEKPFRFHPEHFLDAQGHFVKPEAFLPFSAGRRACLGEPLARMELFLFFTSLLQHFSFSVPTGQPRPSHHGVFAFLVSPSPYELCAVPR

Data set [2] is described as follows: Protein binding in rat plasma at 10 uM after 4 hrs by rapid equilibrium dialysis method. The class given is ADME, cell-free. Conditions: read-out: PPB (converted). Put shortly:
(§2)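 Rapid equilibrium dialysis of human or rat plasma dosed at 10 μM against PBS pH 7.4, 4 h at 37 °C. Plasma and buffer aliquots were matrix-matched with blank buffer or plasma, precipitated with acetonitrile containing chlorpropamide internal standard, and analysed by LC-MS/MS. Dexamethasone and warfarin served as positive controls.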
For orientation: In equilibrium dialysis free small molecules cross a membrane that holds back macromolecules.

Data set [3] can be described thus: Apparent permeability across basolateral to apical side in human Caco2 cells at 25 uM measured every 15 mins for 60 mins by LC-MS/MS method. Conditions: Caco-2. The class given is ADME, cell-based. Summed up: (§3)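 Caco-2 cells were seeded at 1×10^6 per 12-well transwell and grown 3 weeks. Test article was 25 μM in HBSS transport buffer (10 mM glucose, 4 mM bicarbonate, 1 mM HEPES, pH 7.4), added to the apical or basolateral side. Incubated 60 min at 37 °C with sampling every 15 min; LC-MS/MS read-out.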

A short description of data set [4]: Protein binding in human plasma at 10 uM after 4 hrs by rapid equilibrium dialysis method. Conditions: read-out: PPB (converted). The class given is ADME, cell-free. Summed up:
as §2

Data set [5] in a line: Metabolic stability in rat plasma assessed as parent compound remaining at 10 uM after 120 mins by LC-MS/MS method. Conditions: read-out: Stability. It is filed as ADME, cell-free. Put shortly:
(§4)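 Rat plasma spiked with test article at 10 μM and incubated at 37 °C, sampled at 0, 30 and 120 min. Acetonitrile containing chlorpropamide internal standard added, then vortexed and centrifuged at 4 °C; supernatant quantified by LC-MS/MS as % remaining. Procaine and diltiazem served as positive controls.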

Data set [6] is described as follows: Metabolic stability in rat plasma assessed as parent compound remaining at 10 uM after 30 mins by LC-MS/MS method. The class given is ADME, cell-free. The conditions noted are these: read-out: Stability. Summed up: as §4
In the next data set the target is CYP2C9 (Homo sapiens, UniProt P11712). The experiment in a line: Inhibition of CYP2C9 in human liver microsomes assessed as remaining activity at 10 uM using tolbutamide as substrate preincubated for 5 mins followed by addition of NADPH regenerating system and measured after 15 mins by LC-MS/MS analysis relative to control. It is filed as ADME. The conditions noted are these: probe tolbutamide, read-out: Activity. Put shortly:
as §1

The nature of data set [7]: Metabolic stability in rat liver microsomes assessed as parent compound remaining at 1 uM preincubated for 5 mins followed by addition of NADPH regenerating system and measured after 30 mins by LC-MS/MS method. It is filed as ADME, microsome. The conditions noted are these: read-out: Stability. Summed up: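 Liver microsomes (0.5 mg/mL) in 0.1 M phosphate buffer with test article at 1 μM. Preincubated 5 min at 37 °C, then NADPH regeneration system added and incubated 30 min at 37 °C. Quenched with acetonitrile containing chlorpropamide internal standard and centrifuged; supernatant analysed by LC-MS/MS for % parent remaining. Verapamil served as positive control.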
(Liver microsomes are vesicles of endoplasmic reticulum, rich in cytochrome P450 enzymes.)

The nature of data set [8]: Metabolic stability in mouse liver microsomes assessed as parent compound remaining at 1 uM preincubated for 5 mins followed by addition of NADPH regenerating system and measured after 30 mins by LC-MS/MS method. The class given is ADME, microsome. The conditions noted are these: read-out: Stability. Put shortly: (§5)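 Liver microsomes (0.5 mg/mL; human, dog or mouse) in 0.1 M phosphate buffer with test article at 1 μM, preincubated 5 min at 37 °C. NADPH regenerating system added, then 30 min at 37 °C. Acetonitrile with chlorpropamide internal standard added, sample centrifuged, supernatant analysed by LC-MS/MS.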

Another data set concerns the target T1, CYP2A6 (Homo sapiens, UniProt P11509).
T1 sequence (P11509 whole entry): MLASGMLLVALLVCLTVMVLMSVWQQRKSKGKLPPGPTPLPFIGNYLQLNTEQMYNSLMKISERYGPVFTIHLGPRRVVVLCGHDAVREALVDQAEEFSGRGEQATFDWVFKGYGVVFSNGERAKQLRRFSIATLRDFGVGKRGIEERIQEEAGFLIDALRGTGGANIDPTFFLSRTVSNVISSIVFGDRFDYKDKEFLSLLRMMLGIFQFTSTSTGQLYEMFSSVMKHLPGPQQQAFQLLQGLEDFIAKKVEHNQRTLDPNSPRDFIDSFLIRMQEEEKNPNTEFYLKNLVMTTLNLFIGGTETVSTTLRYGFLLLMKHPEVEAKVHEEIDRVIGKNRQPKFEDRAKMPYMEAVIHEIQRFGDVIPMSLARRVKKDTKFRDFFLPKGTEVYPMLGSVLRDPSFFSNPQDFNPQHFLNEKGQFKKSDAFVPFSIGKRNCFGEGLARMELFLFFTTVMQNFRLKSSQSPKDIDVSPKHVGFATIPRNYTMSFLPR
Briefly: Inhibition of CYP2A6 in human liver microsomes assessed as remaining activity at 10 uM using coumarin as substrate preincubated for 5 mins followed by addition of NADPH regenerating system and measured after 15 mins by LC-MS/MS analysis relative to control. The class given is ADME. Conditions: probe coumarin, read-out: Activity. Put shortly:
as §1

For a further data set, the target named is CYP2C19 (Homo sapiens, UniProt P33261). The experiment in a line: Inhibition of CYP2C19 in human liver microsomes assessed as remaining activity at 10 uM using S-mephenytoin as substrate preincubated for 5 mins followed by addition of NADPH regenerating system and measured after 15 mins by LC-MS/MS analysis relative to control. The conditions noted are these: probe S-mephenytoin, read-out: Activity. It is filed as ADME. Put shortly:
as §1

Another data set has as its target CYP3A4 (Homo sapiens, UniProt P08684). Briefly: Inhibition of CYP3A4 in human liver microsomes assessed as remaining activity at 10 uM using midazolam as substrate preincubated for 5 mins followed by addition of NADPH regenerating system and measured after 15 mins by LC-MS/MS analysis relative to control. The class given is ADME. Conditions: probe midazolam, read-out: Activity. Put shortly: as §1

Data set [9] can be described thus: Lipophilicity, log P of the compound in neutral form. The class given is physicochemical. Conditions: octanol/water.
A short description of data set [10]: Metabolic stability in human plasma assessed as parent compound remaining at 10 uM after 30 mins by LC-MS/MS method. The class given is ADME, cell-free. Conditions: read-out: Stability. Put shortly: (§6)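 Human plasma spiked with test article at 10 μM and incubated at 37 °C for 0, 30 and 120 min. Acetonitrile with chlorpropamide internal standard added, sample centrifuged at 4 °C, supernatant analysed by LC-MS/MS; result given as percent remaining.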

Data set [11] in a line: Metabolic stability in human liver microsomes assessed as parent compound remaining at 1 uM preincubated for 5 mins followed by addition of NADPH regenerating system and measured after 30 mins by LC-MS/MS method. It is filed as ADME, microsome. The conditions noted are these: read-out: Stability. Put shortly:
as §5

Data set [12] is described as follows: Apparent permeability across apical to basolateral side in human Caco2 cells at 25 uM measured every 15 mins for 60 mins by LC-MS/MS method. It is filed as ADME, cell-based. Conditions: Caco-2. Put shortly:
as §3

Data set [13] in a line: Metabolic stability in human plasma assessed as parent compound remaining at 10 uM after 120 mins by LC-MS/MS method. The class given is ADME, cell-free. The conditions noted are these: read-out: Stability. Put shortly: as §6

By efflux ratio is commonly meant a quotient of directional permeabilities that is used to spot active efflux. Broadly, the Papp B→A is the apparent permeability from the basolateral to the apical side of a cell layer. Usually logP stands for a log measure of how a compound divides between an organic and an aqueous phase. A higher logP goes with a more lipophilic compound. The term Papp A→B denotes how fast a substance crosses the layer from the apical side.

Sequence of CYP2C19 (P33261 whole entry): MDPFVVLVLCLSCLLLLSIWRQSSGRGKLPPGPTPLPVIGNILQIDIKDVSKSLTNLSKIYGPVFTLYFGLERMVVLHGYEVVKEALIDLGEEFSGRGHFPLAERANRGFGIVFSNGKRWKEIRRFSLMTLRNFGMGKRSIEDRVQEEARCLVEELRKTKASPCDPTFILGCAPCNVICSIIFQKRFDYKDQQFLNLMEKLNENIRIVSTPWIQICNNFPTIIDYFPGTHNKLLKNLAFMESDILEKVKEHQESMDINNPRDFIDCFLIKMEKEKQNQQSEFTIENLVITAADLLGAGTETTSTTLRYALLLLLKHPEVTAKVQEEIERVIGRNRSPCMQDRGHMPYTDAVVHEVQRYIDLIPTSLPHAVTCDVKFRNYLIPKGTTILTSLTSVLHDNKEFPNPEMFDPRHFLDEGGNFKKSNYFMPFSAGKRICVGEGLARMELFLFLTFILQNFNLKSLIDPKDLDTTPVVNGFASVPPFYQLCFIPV
Sequence of CYP3A4 (P08684 whole entry): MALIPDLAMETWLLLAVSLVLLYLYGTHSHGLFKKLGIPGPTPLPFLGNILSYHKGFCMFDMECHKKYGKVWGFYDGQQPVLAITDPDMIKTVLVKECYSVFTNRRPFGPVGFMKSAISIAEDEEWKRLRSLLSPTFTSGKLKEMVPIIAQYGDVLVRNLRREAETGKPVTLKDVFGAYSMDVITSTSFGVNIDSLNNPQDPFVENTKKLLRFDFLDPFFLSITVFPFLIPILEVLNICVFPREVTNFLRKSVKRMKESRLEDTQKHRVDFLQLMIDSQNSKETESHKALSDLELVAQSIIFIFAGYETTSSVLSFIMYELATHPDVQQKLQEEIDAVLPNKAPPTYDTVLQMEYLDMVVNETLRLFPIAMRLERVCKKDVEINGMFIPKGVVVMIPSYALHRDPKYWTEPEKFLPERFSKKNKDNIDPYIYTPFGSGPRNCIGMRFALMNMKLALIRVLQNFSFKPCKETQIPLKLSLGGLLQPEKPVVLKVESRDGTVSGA
Sequence of CYP2C9 (P11712 whole entry): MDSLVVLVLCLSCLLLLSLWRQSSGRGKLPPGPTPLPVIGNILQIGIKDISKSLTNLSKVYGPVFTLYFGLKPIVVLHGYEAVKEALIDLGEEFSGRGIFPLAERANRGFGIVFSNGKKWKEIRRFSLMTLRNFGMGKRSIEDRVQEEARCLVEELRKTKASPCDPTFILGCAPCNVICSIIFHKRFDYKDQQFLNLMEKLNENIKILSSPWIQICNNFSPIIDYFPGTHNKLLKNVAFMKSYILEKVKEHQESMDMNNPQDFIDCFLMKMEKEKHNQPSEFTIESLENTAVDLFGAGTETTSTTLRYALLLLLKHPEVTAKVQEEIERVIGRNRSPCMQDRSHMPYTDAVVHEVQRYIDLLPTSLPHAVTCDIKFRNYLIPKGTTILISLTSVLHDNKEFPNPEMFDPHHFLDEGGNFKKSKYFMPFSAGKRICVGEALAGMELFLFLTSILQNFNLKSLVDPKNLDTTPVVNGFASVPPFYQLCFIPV

`CN(c1ncnc2[nH]ccc12)[C@H]1CN(C(=O)CC#N)CC12CC2`: in data set [1], the efflux ratio at 25 µM was determined as 2.78. In addition, the activity at 0.25 h, 10 µM on CYP2D6 stood at 91.6%; on CYP2C9, 84.4%; on CYP2A6, 92%; at CYP2C19 it was 66%; on CYP3A4 it was 89.7%. Further, the fraction unbound at 4 h, 10 µM in data set [2] is 0.813; in data set [4], 0.702. The Papp B→A at 1 h, 25 µM in data set [3] is 18.5 ×10⁻⁶ cm/s. For the same compound, the remaining at 2 h, 10 µM in data set [5] was 89.6%; in data set [13] it was 98.5%. Further, the values for the remaining at 0.5 h, 10 µM in [6] and in data set [10] were 98.4% and 95%, respectively. In addition, the values for the remaining at 0.5 h, 1 µM in data set [7], in data set [8] and in data set [11] were 84.8%, 84.9% and 94.6%, respectively. In data set [9], this compound had a logP of 1.69. In addition, the Papp A→B at 1 h, 25 µM in data set [12] is 6.6 ×10⁻⁶ cm/s.

`CCS(=O)(=O)N1C[C@H](N(C)c2ncnc3[nH]ccc23)C2(CC2)C1`: the efflux ratio at 25 µM in data set [1] came to 1.01. Moreover, the activity at 0.25 h, 10 µM is over 100% on CYP2D6; 90.7% on CYP2C9; 96.7% at CYP2A6; 93.8% at CYP2C19; 95.4% at CYP3A4. For the same compound, the results for the fraction unbound at 4 h, 10 µM in data set [2] and in data set [4] were 0.505 and 0.556, respectively. For the same compound, in data set [3], the Papp B→A at 1 h, 25 µM was found to be 25.6 ×10⁻⁶ cm/s. In addition, the remaining at 2 h, 10 µM in [5] and in [13] was over 100% in each case. Moreover, the remaining at 0.5 h, 10 µM in data set [6] and in data set [10] was over 100% in each case. In addition, the remaining at 0.5 h, 1 µM in data set [7] worked out at 22.9%; in data set [8], 33.9%; in [11], 79.7%. The compound further returned a logP in data set [9] of 2.07. Further, the Papp A→B at 1 h, 25 µM in [12] is 25.4 ×10⁻⁶ cm/s.

With `CN(c1ncnc2[nH]ccc12)[C@H]1CN(S(=O)(=O)c2cccc(C#N)c2)CC12CC2`, the efflux ratio at 25 µM in data set [1] worked out at 1.17. The activity at 0.25 h, 10 µM at CYP2D6 is 90.3%; at CYP2C9 it was 50.4%; on CYP2A6 it was 87.2%; at CYP2C19 it was 55.8%; at CYP3A4 it was 33.2%. The figures for the fraction unbound at 4 h, 10 µM in [2] and in [4] were 0.142 and 0.126, respectively. Moreover, in data set [3], the Papp B→A at 1 h, 25 µM is 15.7 ×10⁻⁶ cm/s. The values for the remaining at 2 h, 10 µM in data set [5] and in [13] were over 100% and 98.6%, respectively. For the same compound, the results for the remaining at 0.5 h, 10 µM in data set [6] and in data set [10] were over 100% and 96.6%, respectively. The remaining at 0.5 h, 1 µM in data set [7] is 2.4%; in data set [8], 3.2%; in data set [11], 6%. In addition, the logP in data set [9] came to 3.69. The Papp A→B at 1 h, 25 µM in data set [12] came to 13.4 ×10⁻⁶ cm/s.

For the origin of these results see ChEMBL document CHEMBL4257478, “Design, synthesis and evaluation of (R)-3-(7-(methyl(7H-pyrrolo[2,3-d]pyrimidin-4-yl)amino)-5-azaspiro[2.4]heptan-5-yl)-3-oxopropanenitrile as a JAK1-selective inhibitor” (Medchemcomm, 2018).
